Screens from PubChem.
CHOP inhibitor: inhibitors of CHOP promoter induction, primary screen, cell-based, unfolded protein response, luciferase reporter; CHO-K1 CHOP-promoter luciferase, tunicamycin-induced, 15-18 h; inhibition, % at 10 µM; 220,000 compounds, 3.8% hits; AID 2732, 2010;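 active = compounds that reduced the stress-induced luciferase reporter signal by more than about 70% of percent inhibition, limit read from the data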
Bfl-1 A1 inh: caspase 3/7 activation in MEF A1-2A-BIM cells, primary screen, A1 inhibitor project, cell-based, luminescence, HTS; Caspase-Glo 3/7 luminescence, 3 h; percent of clofoctol response, vehicle zero; caspase activation, % (no concentration beside the values); 330,000 compounds, 0.066% hits;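 active = over half of replicate activation scores above 10%, or exactly half above 10 with the replicate mean above 10; inconclusive = replicate mean below 10 yet half the replicates above 10; inactive = over half of replicates below 10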
UPR XBP1 act: activators of adaptive XBP1 UPR arm, primary screen, cell-based, CHO-XBP1 luciferase reporter, luminescence, uHTS; 330,000 compounds, 0.33% hits; activation, % at 20 µM; AID 463104, 2010; IRE1-XBP1 UPR activation; percent of tunicamycin response, DMSO as zero;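 active = versus positive control, 20 µM dose yields 30% or more activation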
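Material: CHO-XBP1 cells stably carrying IRE1-XBP1-driven luciferase reporter / Amount: 1000 cells per well / Compound: 20 µM, 1% DMSO / Times: 6 h treatment, 37 °C / Detection: luciferase luminescence / Measure: % activation of reporter signal versus tunicamycin and DMSO controls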
CHOP UPR activ: activators of apoptotic CHOP UPR arm, primary screen, cell-based, CHO-CHOP luciferase reporter, luminescence, uHTS. activation, % at 10 µM. 330,000 compounds, 0.34% hits. UPR activation; percent of tunicamycin response over DMSO baseline;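 active = at 10 µM dose, activation of 40% or more, normalized to positive control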
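System: CHO-CHOP luciferase reporter cell line; amount: 500 cells/well; buffer or medium: F12 medium containing 10% fetal bovine serum; incubation: 6 h compound exposure at 37 °C after overnight seeding; measured by: luciferase luminescence after 10 min with Steady-Glo reagent; evaluation: % reporter activation, DMSO baseline versus tunicamycin full activation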
Large screens that a line does not name were inactive. Only a selection was taken, and hits are over-represented in it overall.

CCOC(=O)c1sc(NC(=O)CSc2nc3c(cc2C#N)CCCCCC3)c(C#N)c1C	CHOP inhibitor 72
O=[N+]([O-])c1cccc(-c2cn3nc(-c4ccccc4)c(-c4ccccc4)nc3n2)c1	none
CCc1cc2cc3c(cc2nc1SCC(=O)Nc1cc(C)on1)OCO3	CHOP inhibitor 95.1
Cc1cccc(OCCCC(=O)Nc2ccc(Br)cc2)c1	CHOP inhibitor 84.4
Cc1ccc(/C=C/C(=O)N2CCC(Cc3ccccc3)CC2)cc1	CHOP inhibitor 86.8
CCOC(=O)c1c(NC(=O)c2ccno2)c2cc([N+](=O)[O-])ccc2n1C	none
CCOC(=O)C(C(=O)Nc1nc2ccccc2s1)C1CCCCC1 (stereo not given)	CHOP inhibitor 74
Oc1ccc(N=Nc2n[nH]c(-c3ccccc3)n2)cc1	none
COc1cccc(NC(=O)CN(C)C(C)C(=O)N2CCCC2)c1 (stereo not given)	none (no result: CHOP inhibitor)
Cc1cc(C)cc(NC(=O)C2CCCN(c3nc(C)cc(C)n3)C2)c1 (stereo not given)	CHOP inhibitor 70.4
O=C1CN(C(=O)NCC(=O)N2CCCC2)c2ccccc2N1	none (no result: CHOP inhibitor)
Cc1ccccc1SCC(=O)N/N=C/c1ccc(F)cc1	none (no result: CHOP inhibitor)
CCOC(=O)Cn1c(=O)cc(C)c2ccccc21	none
CSc1cccc(NC(=O)CN(C)S(=O)(=O)c2cnc[nH]2)c1	none (no result: CHOP inhibitor)
COc1cc(/C=N\Nc2nc3ccccc3[nH]2)cc(OC)c1OC	none
COc1ccccc1C1NC=C([N+](=O)[O-])C=C1[N+](=O)[O-] (stereo not given)	none
COc1cc(C)ccc1OCCOc1c(Cl)cc(Cl)cc1Cl	none
Cc1ccc(-n2ncc3c(=O)n(CC(=O)N4CCN(c5ccccc5)CC4)cnc32)cc1	CHOP inhibitor 82
CC(C)CCn1c(=O)c2sccc2n2c(CCCC(=O)N3CCN(c4ccccn4)CC3)nnc12	none (no result: CHOP inhibitor)
O=c1cc2c(nn1Cc1ccc(Cl)cc1)-c1ccccc1CC2	CHOP inhibitor 88
CCC(=O)Nc1ccc(N2CCCCC2)c(C(=O)Nc2ccccc2C)c1	CHOP inhibitor 72
COc1ccc(/C=N/NC(=O)c2ccc[nH]2)cc1	none (no result: CHOP inhibitor)
COc1ccc(Cc2nc3ccc(C(=O)N4CCCCC4CCO)cc3o2)cc1 (stereo not given)	none (no result: CHOP inhibitor)
O=C(Nc1ccccc1)/C(=C\c1ccc(F)cc1)NC(=O)c1ccco1	none (no result: CHOP inhibitor)
CCCCCn1c(SCCc2ccccc2)nc2c1c(=O)[nH]c(=O)n2C	CHOP inhibitor 93.5
O=c1c2ccccc2[nH]c(=S)n1CCc1ccccc1	CHOP inhibitor 73.2
COC(=O)c1ccc2c(=O)n(Cc3ccc4c(c3)OCO4)c(=S)[nH]c2c1	Bfl-1 A1 inh 6.3 (no result: CHOP inhibitor)
COC(=O)c1cccc2c1-c1ccccc1/C2=N/O	CHOP inhibitor 87
Cc1ccc(NC(=O)COC(=O)c2ccc3c(c2)C(=O)N(CCc2ccccc2)C3=O)c(C)c1	CHOP inhibitor 78
Cc1cc2nc3c(=O)[nH]c(=S)[nH]c3nc2cc1NC(=O)C(F)(F)F	none (no result: CHOP inhibitor)
N#CCn1nnc(-c2ccc3c(c2)OCO3)n1	Bfl-1 A1 inh 6.7
CCCCC(=O)Nc1nn(C)c2nc3c(C)cccc3cc12	CHOP inhibitor 76
CCn1c(SCC(=O)Nc2nc3ccccc3s2)nnc1-c1ccc(Br)cc1	none
O=[N+]([O-])c1ccccc1CNC(Cc1ccccc1)c1ccccc1 (stereo not given)	CHOP inhibitor 80
C=C(C)C1CCC2(C(=O)O)CCC3(C)C(CCC4C5(C)C(C=O)C(O)C(C)(C)C5CCC43C)C12 (stereo not given)	CHOP inhibitor 84.9
CNC(=S)NNC(=O)COc1ccccc1C	none
Cc1nnc(NC(=O)CSc2nnc(CNC(=O)c3ccc(S(=O)(=O)N(C)C)cc3)o2)s1	none (no result: CHOP inhibitor)
COc1nc(N/N=C/c2ccc(-c3cccc([N+](=O)[O-])c3)o2)nc(N2CCOCC2)n1	CHOP inhibitor 71 (no result: Bfl-1 A1 inh, UPR XBP1 act, CHOP UPR activ)
O=C(CCCN1C(=O)/C(=C/c2ccccc2Cl)SC1=S)NNC(=O)c1ccccc1Cl	CHOP inhibitor 95
CC(/C=C1\N=C(SCc2ccccc2Cl)SC1=O)=C\c1ccccc1	CHOP inhibitor 76
CN(Cc1cccnc1)C(=O)c1ccc(Cl)c(NS(=O)(=O)c2ccc(F)cc2)c1	none (no result: CHOP inhibitor, Bfl-1 A1 inh)
COCCNC(=O)C(c1ccc(C)cc1)N(Cc1ccco1)C(=O)CCC(=O)Nc1ccccn1 (stereo not given)	none (no result: CHOP inhibitor)
COc1ccc(-c2nc(CN3CCC(C(=O)N4CCOCC4)CC3)c(C)o2)cc1C	none (no result: CHOP inhibitor)
COC(=O)c1ccc(Cn2c(C)cc(C)[n+]2C)o1	CHOP inhibitor 72.7
CCC(=O)N1CCN(c2nc3ccc(Br)cc3s2)CC1	none (no result: CHOP inhibitor)
O=C(N/N=C1/C(=O)c2cccc3cccc1c23)c1ccc(Cl)cc1	CHOP inhibitor 72
CCOC(=O)NC(NCc1ccccc1)(C(F)(F)F)C(F)(F)F	none
CCc1ccc(/C=C2\SC(=S)N(CCCC(=O)Nc3nccs3)C2=O)cc1	CHOP inhibitor 78
COc1ccc(-n2ncc3c(N4CCCCC4)ncnc32)cc1	CHOP inhibitor 89.1
O=C(Nc1ccc(Cl)cc1)Nc1cc([N+](=O)[O-])ccc1F	CHOP inhibitor 70.7
COCc1cc(C)nc(SCC(=O)Nc2cccc(C)c2C)c1C#N	none
CCCCCCSc1nnc(-c2cnn(-c3ccccc3)c2-n2cccc2)n1C	CHOP inhibitor 84.2
O=[N+]([O-])c1ccc(Nc2ccccc2)c2nonc12	none (no result: CHOP inhibitor)
COc1ccc(-n2cnc3scc(-c4ccc(OC)c(OC)c4)c3c2=O)cc1	CHOP inhibitor 75.8
COc1cccc(C2C3=C(N=c4s/c(=C\c5ccccc5O)c(=O)n42)c2ccccc2CC3)c1OC (stereo not given)	UPR XBP1 act 52, CHOP UPR activ 105
Oc1ccc(-c2nccc(-c3ccc(Cl)cc3Cl)n2)cc1	CHOP inhibitor 80
CCCCN(CC)CCCNC(=O)c1ccc2c(c1)N(CC)C(=O)c1ccccc1S2(=O)=O	none (no result: CHOP inhibitor)
OC(CCN1CCOCC1)(c1ccc(Cl)cc1)C1CCCCC1 (stereo not given)	CHOP inhibitor 80
CC(=O)N1CCN(C(=O)c2cccc(S(=O)(=O)Nc3c(C)n(C)n(-c4ccccc4)c3=O)c2)CC1	none (no result: CHOP inhibitor, Bfl-1 A1 inh)
CCN(CC(=O)Nc1ccc2c(c1)OCO2)Cc1nc2ccccc2c(=O)[nH]1	none
O=C(NC1CCOc2ccccc21)C1CCCC1 (stereo not given)	none (no result: CHOP inhibitor)
